# Measurements published in ChEMBL document CHEMBL5058577, “EUbOPEN Chemogenomics Library 2 (Multiplex)” (2022).
# System: Fibroblast
# Assay: Multiplex assay against human fibroblast
# Format: toxicity, cell-based
# Procedure, shortened: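 Hoechst33342, BioTracker Green Microtubule Cytoskeleton Dye, MitoTracker Red and Annexin V Alexa Fluor 680 were added to live cells at seeding, and imaging on a CQ1 microscope at 37°C and 5% CO2 followed compound addition. Gating by CellPathfinder machine learning separated cells into Hoechst high-intensity objects or normal cells, then normal cells into healthy, pyknosed or fragmented nuclei, then pyknosed cells into mitotic or apoptotic. Per cents of healthy-nucleus cells are reported for the tubulin, mitochondrial-mass and membrane-permeability phenotypes.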
# [1] = 12 h, 1 µM, compound concentration 1 uM, replicate 1
# [2] = 12 h, 1 µM, compound concentration 1 uM, replicate 2
# [3] = 12 h, 10 µM, compound concentration 10 uM, replicate 1
# [4] = 12 h, 10 µM, compound concentration 10 uM, replicate 2
# [5] = 24 h, 1 µM, compound concentration 1 uM, replicate 1
# [6] = 24 h, 1 µM, compound concentration 1 uM, replicate 2
# [7] = 24 h, 10 µM, compound concentration 10 uM, replicate 1
# [8] = 24 h, 10 µM, compound concentration 10 uM, replicate 2
# [9] = 48 h, 1 µM, compound concentration 1 uM, replicate 1
# [10] = 48 h, 1 µM, compound concentration 1 uM, replicate 2
# [11] = 48 h, 10 µM, compound concentration 10 uM, replicate 1
# [12] = 48 h, 10 µM, compound concentration 10 uM, replicate 2
smiles,measurement,setting,value
N#Cc1cc(F)cc(-c2nc(-c3ccc(F)cn3)no2)c1,Population Apoptotic (%),[1],28%
same,Population Fragmented Nuclei (%),[1],21%
same,Population Healthy Nuclei (%),[1],63%
same,Population Hoechst High Intensity Objects (%),[1],0%
same,Population Membrane Permeable-Phenotype (%),[1],2%
same,Population Mitochondria Different-Phenotype (%),[1],5%
same,Population Mitotic Cells (%),[1],71%
same,Population Normal (%),[1],100%
same,Population Pyknosed Nuclei (%),[1],15%
same,Population Tubulin-Different-Phenotype (%),[1],22%
same,Total Cell Count,[1],136
same,Population Apoptotic (%),[2],38%
same,Population Fragmented Nuclei (%),[2],32%
same,Population Healthy Nuclei (%),[2],37%
same,Population Hoechst High Intensity Objects (%),[2],6%
same,Population Membrane Permeable-Phenotype (%),[2],15%
same,Population Mitochondria Different-Phenotype (%),[2],6%
same,Population Mitotic Cells (%),[2],61%
same,Population Normal (%),[2],93%
same,Population Pyknosed Nuclei (%),[2],29%
same,Population Tubulin-Different-Phenotype (%),[2],48%
same,Total Cell Count,[2],93
same,Population Apoptotic (%),[3],48%
same,Population Fragmented Nuclei (%),[3],15%
same,Population Healthy Nuclei (%),[3],67%
same,Population Hoechst High Intensity Objects (%),[3],1%
same,Population Membrane Permeable-Phenotype (%),[3],2%
same,Population Mitochondria Different-Phenotype (%),[3],5%
same,Population Mitotic Cells (%),[3],51%
same,Population Normal (%),[3],98%
same,Population Pyknosed Nuclei (%),[3],17%
same,Population Tubulin-Different-Phenotype (%),[3],23%
same,Total Cell Count,[3],179
same,Population Apoptotic (%),[4],28%
same,Population Fragmented Nuclei (%),[4],42%
same,Population Healthy Nuclei (%),[4],32%
same,Population Hoechst High Intensity Objects (%),[4],8%
same,Population Membrane Permeable-Phenotype (%),[4],9%
same,Population Mitochondria Different-Phenotype (%),[4],12%
same,Population Mitotic Cells (%),[4],72%
same,Population Normal (%),[4],91%
same,Population Pyknosed Nuclei (%),[4],24%
same,Population Tubulin-Different-Phenotype (%),[4],36%
same,Total Cell Count,[4],110
same,Population Apoptotic (%),[5],40%
same,Population Fragmented Nuclei (%),[5],19%
same,Population Healthy Nuclei (%),[5],68%
same,Population Hoechst High Intensity Objects (%),[5],2%
same,Population Membrane Permeable-Phenotype (%),[5],1%
same,Population Mitochondria Different-Phenotype (%),[5],3%
same,Population Mitotic Cells (%),[5],60%
same,Population Normal (%),[5],97%
same,Population Pyknosed Nuclei (%),[5],11%
same,Population Tubulin-Different-Phenotype (%),[5],18%
same,Total Cell Count,[5],131
same,Population Apoptotic (%),[6],27%
same,Population Fragmented Nuclei (%),[6],39%
same,Population Healthy Nuclei (%),[6],38%
same,Population Hoechst High Intensity Objects (%),[6],7%
same,Population Membrane Permeable-Phenotype (%),[6],12%
same,Population Mitotic Cells (%),[6],72%
same,Population Normal (%),[6],92%
same,Population Pyknosed Nuclei (%),[6],22%
same,Population Tubulin-Different-Phenotype (%),[6],58%
same,Total Cell Count,[6],88
same,Population Apoptotic (%),[7],70%
same,Population Fragmented Nuclei (%),[7],12%
same,Population Healthy Nuclei (%),[7],70%
same,Population Hoechst High Intensity Objects (%),[7],4%
same,Population Membrane Permeable-Phenotype (%),[7],0%
same,Population Mitochondria Different-Phenotype (%),[7],6%
same,Population Mitotic Cells (%),[7],29%
same,Population Normal (%),[7],95%
same,Population Pyknosed Nuclei (%),[7],16%
same,Population Tubulin-Different-Phenotype (%),[7],22%
same,Total Cell Count,[7],170
same,Population Apoptotic (%),[8],35%
same,Population Fragmented Nuclei (%),[8],47%
same,Population Healthy Nuclei (%),[8],33%
same,Population Hoechst High Intensity Objects (%),[8],11%
same,Population Membrane Permeable-Phenotype (%),[8],5%
same,Population Mitochondria Different-Phenotype (%),[8],11%
same,Population Mitotic Cells (%),[8],65%
same,Population Normal (%),[8],88%
same,Population Pyknosed Nuclei (%),[8],18%
same,Population Tubulin-Different-Phenotype (%),[8],41%
same,Total Cell Count,[8],120
same,Population Apoptotic (%),[9],61%
same,Population Fragmented Nuclei (%),[9],21%
same,Population Healthy Nuclei (%),[9],68%
same,Population Hoechst High Intensity Objects (%),[9],1%
same,Population Membrane Permeable-Phenotype (%),[9],0%
same,Population Mitochondria Different-Phenotype (%),[9],3%
same,Population Mitotic Cells (%),[9],38%
same,Population Normal (%),[9],98%
same,Population Pyknosed Nuclei (%),[9],9%
same,Population Tubulin-Different-Phenotype (%),[9],23%
same,Total Cell Count,[9],137
same,Population Apoptotic (%),[10],50%
same,Population Fragmented Nuclei (%),[10],45%
same,Population Healthy Nuclei (%),[10],32%
same,Population Hoechst High Intensity Objects (%),[10],5%
same,Population Membrane Permeable-Phenotype (%),[10],3%
same,Population Mitochondria Different-Phenotype (%),[10],7%
same,Population Mitotic Cells (%),[10],50%
same,Population Normal (%),[10],94%
same,Population Pyknosed Nuclei (%),[10],22%
same,Population Tubulin-Different-Phenotype (%),[10],57%
same,Total Cell Count,[10],85
same,Population Apoptotic (%),[11],84%
same,Population Fragmented Nuclei (%),[11],20%
same,Population Healthy Nuclei (%),[11],63%
same,Population Hoechst High Intensity Objects (%),[11],7%
same,Population Membrane Permeable-Phenotype (%),[11],0%
same,Population Mitochondria Different-Phenotype (%),[11],11%
same,Population Mitotic Cells (%),[11],16%
same,Population Normal (%),[11],92%
same,Population Pyknosed Nuclei (%),[11],16%
same,Population Tubulin-Different-Phenotype (%),[11],28%
same,Total Cell Count,[11],162
same,Population Apoptotic (%),[12],50%
same,Population Fragmented Nuclei (%),[12],44%
same,Population Healthy Nuclei (%),[12],38%
same,Population Hoechst High Intensity Objects (%),[12],5%
same,Population Membrane Permeable-Phenotype (%),[12],15%
same,Population Mitochondria Different-Phenotype (%),[12],5%
same,Population Mitotic Cells (%),[12],50%
same,Population Normal (%),[12],94%
same,Population Pyknosed Nuclei (%),[12],17%
same,Population Tubulin-Different-Phenotype (%),[12],50%
same,Total Cell Count,[12],110
